In ChEMBL document CHEMBL1221396, “Resveratrol oligomers from Vatica albiramis” (J Nat Prod, 2010):
Activity calls are given as the source filed them. The calls are words filed in the database; no cut-off is given here.

Legend:
HFF [1] = assay: Antiinflammatory activity in human foreskin fibroblast assessed as inhibition of IL-1-beta-induced MMP1 production at 1 uM treated for 24 hrs before IL1-beta challenge measured after 24 hrs by Western blot analysis; format: functional, cell-based
Procedure, shortened: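 Fibroblasts were grown in DMEM with 10% FBS at 37 °C under 5% CO2, seeded at 2 × 10⁵ cells/mL, grown to confluence, and treated for 24 h. Secreted MMP-1 was measured by western blot. Blots were blocked in TBS with 5% skim milk and 0.05% Tween-20 for 1 h at room temperature, incubated with primary antibody overnight at 4 °C, then with HRP secondary antibody for 1 h at room temperature.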

HFF [2] = assay: Cytotoxicity against human foreskin fibroblast at 1 uM; format: cell-based

Row | SMILES | inhibition (HFF [1]) | Activity (HFF [2])
1 | Oc1ccc([C@@H]2c3c(O)cc(O)cc3[C@@H]3c4c(cc(O)cc4[C@H]2[C@@H]2c4cc(O)cc5c4[C@@H](c4cc(O)cc(O)c4[C@H]2c2ccc(O)cc2)[C@H](c2ccc(O)cc2)O5)O[C@H]3c2ccc(O)cc2)cc1 | Active | Non-toxic
2 | Oc1ccc(/C=C\c2cc(O)cc3c2[C@@H](c2cc(O)cc(O)c2)[C@H](c2ccc(O)cc2)O3)cc1 | inactive | –
3 | Oc1ccc([C@H]2c3c(O)cc(O)cc3[C@@H]3c4c(cc(O)cc4[C@H]2O)O[C@H]3c2ccc(O)cc2)cc1 | inactive | –
4 | Oc1ccc([C@H]2c3c(O)cc4c(c3[C@@H]3[C@@H](c5ccc(O)cc5)c5c(O)cc6c(c5[C@H]23)[C@@H](c2cc(O)cc(O)c2)[C@H](c2ccc(O)cc2)O6)[C@@H](c2cc(O)cc(O)c2)[C@H](c2ccc(O)cc2)O4)cc1 [STENOPHYLLOL C] | Active | Non-toxic
5 | OC[C@H]1O[C@@H](Oc2cc3c4c(c2)[C@@H]([C@@H]2c5cc(O)cc6c5[C@@H](c5cc(O)cc(O)c5[C@H]2c2ccc(O)cc2)[C@H](c2ccc(O)cc2)O6)[C@H](c2ccc(O)cc2)c2c(O)cc(O)cc2[C@H]4[C@H](c2ccc(O)cc2)O3)[C@H](O)[C@@H](O)[C@@H]1O [VATALBINOSIDE A] | Active | Non-toxic
6 | OC[C@H]1O[C@@H](Oc2cc(O)cc([C@@H]3c4c(/C=C/c5ccc(O)cc5)cc(O[C@@H]5O[C@H](CO)[C@@H](O)[C@H](O)[C@H]5O)cc4O[C@H]3c3ccc(O)cc3)c2)[C@H](O)[C@@H](O)[C@@H]1O | inactive | –
7 | Oc1ccc([C@@H]2c3c(O)cc(O)cc3[C@@H]3c4c(cc(O)cc4[C@H]2[C@@H]2c4cc(O)c([C@@H](c5ccc(O)cc5)[C@@H]5c6c(c(O)cc7c6[C@@H](c6cc(O)cc(O)c6)[C@H](c6ccc(O)cc6)O7)[C@H](c6cc(O)cc7c6[C@H](c6cc(O)cc(O)c6)[C@@H](c6ccc(O)cc6)O7)[C@H]5c5ccc(O)cc5)c5c4[C@@H](c4cc(O)cc(O)c4[C@H]2c2ccc(O)cc2)[C@H](c2ccc(O)cc2)O5)O[C@H]3c2ccc(O)cc2)cc1 [VATERIAPHENOL A] | Active | Non-toxic
8 | Oc1ccc(/C=C/c2cc(O)cc3c2[C@@H](c2cc(O)cc(O)c2)[C@H](c2ccc(O)cc2)O3)cc1 | inactive | –
9 | Oc1ccc([C@@H]2c3c(O)cc(O)cc3[C@@H]3c4c(cc(O)c5c4[C@@H]2[C@H](c2ccc(O)cc2)[C@H]5c2cc(O)cc4c2[C@@H](c2cc(O)cc(O)c2)[C@H](c2ccc(O)cc2)O4)O[C@H]3c2ccc(O)cc2)cc1 [Vaticanol B] | Active | Non-toxic
10 | Oc1ccc([C@@H]2c3c(O)cc4c(c3[C@@H]3c5c(O)cc6c(c5[C@H]2[C@H]3c2ccc(O)cc2)[C@@H](c2cc(O)cc(O)c2)[C@H](c2ccc(O)cc2)O6)[C@@H](c2cc(O)cc(O)c2)[C@H](c2ccc(O)cc2)O4)cc1 [VATICANOL C] | Active | Non-toxic
